According to article PMC6217654 (ACS Omega, 2018):

Experiments:
[1] = system: reserpine-induced hypothermia mice; experiment: Antagonistic effect on reserpine-induced hypothermia in mice; format: in vivo; settings: p.o.
Summary of the method: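 Male ddY mice (bought at 6 weeks, 1-week quarantine, ~25 °C). Reserpine 3 mg/kg s.c.; mice with rectal temperature ≤30 °C about 18 h later were used. Test compound in saline p.o. at 5 μmol/kg, TRH at 50 μmol/kg, saline controls. Rectal temperature by thermistor before and up to 7 h post-dose. Trapezoidal AUC0–7h, with saline AUC subtracted. Mean ± SD, ≥3 animals.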

[2] = system: rats with Ara-C-induced cerebellar damage; experiment: Ara-C-induced cerebellar ataxia in rats, open field fall index; format: in vivo, rat; settings: 79 10 and 30 mg/kg p.o. once daily for 7 days, vs control
[3] = system: plasma TSH level; experiment: TSH releasing activity after oral administration in rats; format: in vivo; settings: rat
Summary of the method: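 Male Sprague-Dawley rats (258–320 g, n ≥ 4, fed), dosed p.o. at 0.1 or 1 mg/2 mL/kg in water. Blood taken by decapitation at scheduled times, clotted 30 min at 25 °C, centrifuged for serum. TSH measured by [125I] rat TSH assay kit with magnetic separation. Mean ± SD.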

[4] = PK of TRH and 79 after oral administration to fasted conscious rats; format: in vivo, rat
Summary of the method: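 Male Wistar rats (10–11 weeks, 230–274 g, n ≥ 4), fasted from the evening before dosing to the 12 h sample. Jugular cannula placed under isoflurane 2–3 days before. Single p.o. dose of 40 mg/4 mL/kg in saline. Heparinized blood (~0.3 mL) drawn via cannula; plasma deproteinized with methanol; HPLC with UV absorbance detection. Cmax, Tmax, AUC0–8h given as mean ± SD.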

[5] = Stability in rat plasma, cerebrum and cerebellum homogenate at 37 °C; format: in vitro ADME; settings: for compound remaining, cerebellum: rat cerebellum homogenate; for compound remaining, cerebrum: rat cerebrum homogenate; for compound remaining, plasma: rat plasma
[6] = system: CYP1A2, CYP2A6, CYP2B6, CYP2C8, CYP2C9, CYP2C19, CYP2D6, CYP2E1, CYP3A4/5, CYP4A11; experiment: Direct CYP inhibition, 10 CYP enzymes; format: in vitro ADME; settings: human
[7] = system: CYP1A2, CYP2A6, CYP2B6, CYP2C9, CYP2C19, CYP2D6, CYP2E1, CYP3A4/5, CYP4A11; experiment: Direct CYP inhibition, 10 CYP enzymes; format: in vitro ADME; settings: human
[8] = biological target: T1, CYP2C8 (Homo sapiens, UniProt P10632); experiment: Direct CYP inhibition, CYP2C8; format: in vitro ADME
T1 sequence (P10632 1-490): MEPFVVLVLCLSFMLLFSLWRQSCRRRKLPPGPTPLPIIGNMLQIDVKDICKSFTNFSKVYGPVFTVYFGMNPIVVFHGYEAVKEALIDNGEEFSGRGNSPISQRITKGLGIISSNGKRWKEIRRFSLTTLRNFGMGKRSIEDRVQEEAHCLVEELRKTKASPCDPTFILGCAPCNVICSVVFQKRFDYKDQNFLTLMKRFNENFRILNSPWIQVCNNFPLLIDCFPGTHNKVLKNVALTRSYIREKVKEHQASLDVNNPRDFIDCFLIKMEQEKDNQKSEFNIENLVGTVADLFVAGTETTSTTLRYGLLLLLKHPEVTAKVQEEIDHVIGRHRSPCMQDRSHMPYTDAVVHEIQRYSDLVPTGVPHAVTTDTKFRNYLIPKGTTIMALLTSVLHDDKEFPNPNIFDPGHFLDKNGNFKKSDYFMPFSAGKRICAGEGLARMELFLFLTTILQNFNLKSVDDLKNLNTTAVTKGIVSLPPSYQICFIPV

[9] = system: rats; experiment: Acute lethal dose, single oral administration in rats; format: in vivo, rat
[10] = biological target: human TRH-R; settings: read-out: Ki for human TRH-R; in vitro binding, reported previously; cited from earlier work
[11] = male, Wistar, rat, plasma, po, 40 mg/kg

C[C@@H]1OC(=O)N[C@@H]1C(=O)N[C@@H](Cc1cscn1)C(=O)N1CCC[C@H]1C [Compound 79, 1-{N-[(4S,5S)-(5-Methyl-2-oxooxazolidine-4-yl)carbonyl]-3-(thiazol-4-yl)-L-alanyl}-(2R)-2-methylpyrrolidine trihydrate]
rectal temperature compared with saline levels ([1]; 79 5 μmol/kg from 2 to 7 h, TRH 50 μmol/kg from 0 to 7 h): > 2.5 °C | rectal temperature ΔAUC0–7h = AUC0–7h(compounds) – AUC0–7h(saline) ([1]; reserpine-induced hypothermia mice, TRH 50 μmol/kg, 79 5 μmol/kg): 28.0 ± 4.3 °C·h | rectal temperature AUC0–7h ([1]; reserpine-induced hypothermia mice, TRH 50 μmol/kg, 79 5 μmol/kg, mean ± SD): 233.4 ± 4.3 °C·h | fall index [2]: significant decrease | plasma TSH level ([3]; p.o. 0.1 mg/kg, at 0.5 h): 46.8 ng/mL | plasma TSH level ([3]; p.o. 1 mg/kg, at 0.5 h): 80.4 ng/mL | plasma TSH level ([3]; p.o. 0.1 and 1 mg/kg, at 24 h): recovered to vehicle levels | Cmax and AUC0–8h relative to TRH ([4]; fasted rats, p.o. 40 mg/kg): over 12 times | AUC(0-t) [4, 11]: 817 ± 349 ng·h/mL | Cmax [4, 11]: 636 ± 232 ng/mL | Tmax [4, 11]: 15 min | compound remaining, cerebellum ([5]; 15 min): 100 ± 0.0% | compound remaining, cerebellum ([5]; 30 min): 99.9 ± 0.0% | compound remaining, cerebellum ([5]; 60 min): 99.7 ± 0.0% | compound remaining, cerebellum ([5]; 120 min): 99.6 ± 0.1% | compound remaining, cerebellum ([5]; 180 min): 99.5 ± 0.1% | compound remaining, cerebrum ([5]; 15 min): 100.2 ± 0.2% | compound remaining, cerebrum ([5]; 30 min): 100.2 ± 0.1% | compound remaining, cerebrum ([5]; 60 min): 100.3 ± 0.1% | compound remaining, cerebrum ([5]; 120 min): 99.9 ± 0.1% | compound remaining, cerebrum ([5]; 180 min): 99.7 ± 0.1% | compound remaining, plasma ([5]; 15 min): 100 ± 0.1% | compound remaining, plasma ([5]; 30 min): 99.8 ± 0.1% | compound remaining, plasma ([5]; 60 min): 99.6 ± 0.3% | compound remaining, plasma ([5]; 120 min): 99.8 ± 0.2% | compound remaining, plasma ([5]; 180 min): 99.8 ± 0.1% | inhibition at 300 μM [6]: ≤ 50% | inhibition at 300 μM [7]: ≤ 10% | inhibition at 300 μM [8]: ~20% | acute lethal dose [9]: over 2000 mg/kg | Ki [10]: 702 nM
